According to ChEMBL document CHEMBL3414468, “N-benzoyl-1,5-benzothiazepine and its S-oxide as vasopressin receptor ligands: insight into the active stereochemistry around the seven-membered ring” (J Med Chem, 2015):
Values joined by “and” are separate entries in the source; they are usually repeats but may differ in a detail not shown here. Equal entries are not always repeated.

What was measured:
Vasopressin V1a receptor [1] = target: T1, Vasopressin V1a receptor (Homo sapiens, UniProt P37288); experiment: Displacement of [3H]-(Arg8)-vasopressin from human vasopressin V1a receptor transfected in CHO cell membranes
Summary of the method: (§1)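 Competition binding of [3H](Arg8)-vasopressin to human V1a or V2 receptors. Ki is reported as the mean of duplicate measurements. Where no Ki was given, percent inhibition of radioligand binding was read at 10 μM test compound.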
Target sequence in this assay (P37288 whole entry): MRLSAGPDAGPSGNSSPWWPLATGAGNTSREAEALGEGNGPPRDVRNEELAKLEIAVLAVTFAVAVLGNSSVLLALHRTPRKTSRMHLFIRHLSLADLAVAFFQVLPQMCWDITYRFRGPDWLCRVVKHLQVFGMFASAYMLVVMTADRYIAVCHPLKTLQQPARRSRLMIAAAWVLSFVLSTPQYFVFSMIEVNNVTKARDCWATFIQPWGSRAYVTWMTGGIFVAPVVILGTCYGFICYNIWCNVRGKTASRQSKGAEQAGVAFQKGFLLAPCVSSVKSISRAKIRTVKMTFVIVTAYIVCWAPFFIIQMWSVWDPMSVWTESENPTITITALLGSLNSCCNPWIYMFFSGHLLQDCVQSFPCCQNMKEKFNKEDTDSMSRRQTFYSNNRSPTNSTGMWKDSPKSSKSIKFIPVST

Vasopressin V2 receptor [2] = target: T2, Vasopressin V2 receptor (Homo sapiens, UniProt P30518); experiment: Displacement of [3H]-(Arg8)-vasopressin from human vasopressin V2 receptor transfected in CHO cell membranes; summary of the method: as §1
T2 sequence (P30518 whole entry): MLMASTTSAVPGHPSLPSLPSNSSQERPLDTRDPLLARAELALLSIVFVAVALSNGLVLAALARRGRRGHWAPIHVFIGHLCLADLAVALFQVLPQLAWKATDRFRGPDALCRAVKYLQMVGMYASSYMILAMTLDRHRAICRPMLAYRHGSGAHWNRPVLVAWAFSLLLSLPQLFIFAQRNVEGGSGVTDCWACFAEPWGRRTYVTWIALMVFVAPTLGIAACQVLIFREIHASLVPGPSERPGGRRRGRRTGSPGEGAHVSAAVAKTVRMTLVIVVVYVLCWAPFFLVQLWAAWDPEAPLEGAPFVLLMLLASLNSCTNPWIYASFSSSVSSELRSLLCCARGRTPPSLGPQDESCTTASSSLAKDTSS

Vasopressin V2 receptor [3] = target: T2, Vasopressin V2 receptor; experiment: Displacement of [3H]-(Arg8)-vasopressin from human vasopressin V2 receptor transfected in CHO cell membranes at 10 uM relative to control; summary of the method: as §1
Vasopressin V1a receptor [4] = target: T1, Vasopressin V1a receptor; experiment: Displacement of [3H]-(Arg8)-vasopressin from human vasopressin V1a receptor transfected in CHO cell membranes at 10 uM relative to control; summary of the method: as §1
Target sequence in this assay (P37288 whole entry, looked up): as the sequence (P37288 whole entry) above

Row | Ki (Vasopressin V1a receptor [1]) | Ki (Vasopressin V2 receptor [2]) | inhibition (Vasopressin V2 receptor [3]) [%] | inhibition (Vasopressin V1a receptor [4]) [%] | SMILES
1 | 68 nM | 21 nM |  |  | Cc1ccccc1C(=O)Nc1ccc(C(=O)N2CCCSc3ccccc32)cc1
2 | 37 nM and 19 nM and 147 nM | 360 nM and 184 nM and 1800 nM |  |  | Cc1ccccc1C(=O)Nc1ccc(C(=O)N2CCCSc3cccc(C)c32)cc1
3 | 48 nM | 880 nM |  |  | Cc1ccccc1C(=O)Nc1ccc(C(=O)N2CCCSc3c(C)cccc32)cc1
4 | 5.9 nM and 4.4 nM and 13 nM | 130 nM and 98 nM and 310 nM |  |  | Cc1ccccc1C(=O)Nc1ccc(C(=O)N2CCCN(C)c3cccc(C)c32)cc1
5 | 910 nM | 870 nM |  |  | Cc1ccccc1C(=O)Nc1ccc(C(=O)N2CCC[S+]([O-])c3ccccc32)cc1 (racemic)
6 | 870 nM |  | 34 |  | Cc1ccccc1C(=O)Nc1ccc(C(=O)N2CCC[S+]([O-])c3c(C)cccc32)cc1 (racemic)
7 |  |  | 22 | 55 | Cc1ccccc1C(=O)Nc1ccc(C(=O)N2CCC[S@@+]([O-])c3cccc(C)c32)cc1 (racemic)
8 |  | 1240 nM |  |  | Cc1ccccc1C(=O)Nc1ccc(C(=O)N2CCC[S@@+]([O-])c3ccccc32)cc1 (stereo in doubt; (+)) [listing 1 of 2 here]
9 | 660 nM |  |  |  | Cc1ccccc1C(=O)Nc1ccc(C(=O)N2CCC[S@@+]([O-])c3c(C)cccc32)cc1 (stereo in doubt; (+)) [listing 1 of 2 here]
10 |  |  | 48 |  | Cc1ccccc1C(=O)Nc1ccc(C(=O)N2CCC[S@@+]([O-])c3c(C)cccc32)cc1 (stereo in doubt; (+)) [listing 2 of 2 here]
11 |  |  |  | 57 | Cc1ccccc1C(=O)Nc1ccc(C(=O)N2CCC[S@@+]([O-])c3ccccc32)cc1 (stereo in doubt; (+)) [listing 2 of 2 here]
12 | 550 nM | 820 nM |  |  | Cc1ccccc1C(=O)Nc1ccc(C(=O)N2CCC[S@@+]([O-])c3ccccc32)cc1 (stereo in doubt; (-))
13 |  |  | 0 | 53 | Cc1ccccc1C(=O)Nc1ccc(C(=O)N2CCC[S@@+]([O-])c3c(C)cccc32)cc1 (stereo in doubt; (-))
